{
  "source": "ChEMBL document CHEMBL1121796",
  "about": "“Bioactivation of the antitumor drugs 9-hydroxyellipticine and derivatives by a peroxidase-hydrogen peroxide system” (1981)",
  "key": {"L1210 [1]": {"system": "L1210", "assay": "Compound was tested for its antitumor activity against murine leukemia L1210 cells in vitro, expressed as ID50", "assay_type": "functional", "conditions": "Mus musculus, read-out: ID50 (the source's name)", "method_in_brief": "(§1)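 L1210 murine leukemia cells were grown in culture with drug for 48 h. ID50 is the drug concentration that cuts the rate of cell multiplication by 50% compared with untreated controls.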"}, "L1210 [2]": {"system": "L1210", "assay": "Compound was tested for its cytotoxic activity against murine leukemia L1210 cells in mice after intraperitoneal treatment, expressed as LD0 (highest nonlethal dose).", "assay_type": "functional, Mus musculus", "method_in_brief": "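Highest nonlethal dose (LD0) found for each drug after a single intraperitoneal injection into DBA/2 or Swiss mice.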"}, "Mus musculus [3]": {"system": "Mus musculus", "assay": "Increase in life span over control (10e5 cells) in mice after intraperitoneal treatment of the compound.", "assay_type": "functional", "method_in_brief": "(§2)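 DBA/2 mice were inoculated with 10⁵ L1210 leukemia cells and given a single intraperitoneal injection of drug. Survival was compared with untreated controls as increase in life span, ILS = [(T − C)/C] × 100. An antitumor effect was counted significant at ILS ≥ 25%.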"}, "[4]": {"biological_target": "Myeloperoxidase (Homo sapiens) (UniProt P05164)", "assay": "The effect on NADH oxidation in the presence of MPO-H2O2."}, "[5]": {"biological_target": "Myeloperoxidase (Homo sapiens) (UniProt P05164)", "assay": "The effect on oxygen consumed in the presence of MPO-H2O2."}, "Mus musculus [6]": {"system": "Mus musculus", "assay": "Increase in life span over controls (10e5 cells) in mice after intraperitoneal treatment of the compound.", "assay_type": "functional", "parameters": "concentration or dose not given beside the values", "method_in_brief": "as §2"}, "[7]": {"biological_target": "Myeloperoxidase (Homo sapiens) (UniProt P05164)", "assay": "The effect on NADH oxidation in the presence of MPO-H2O2.", "remark": "listed apart in the source"}, "[8]": {"biological_target": "Myeloperoxidase (Homo sapiens) (UniProt P05164)", "assay": "The effect on oxygen uptake in the presence of MPO-H2O2 at pH 6.0"}, "[9]": {"biological_target": "Myeloperoxidase (Homo sapiens) (UniProt P05164)", "assay": "The effect on oxygen uptake in the presence of MPO-H2O2 at pH 7.8"}, "[10]": {"biological_target": "Myeloperoxidase (Homo sapiens) (UniProt P05164)", "assay": "The effect on oxygen uptake in the presence of MPO-H2O2 at pH 8.3"}, "[11]": {"biological_target": "Myeloperoxidase (Homo sapiens) (UniProt P05164)", "assay": "The effect on oxygen uptake in the presence of MPO-H2O2 at pH 6.8"}, "[12]": {"biological_target": "Myeloperoxidase (Homo sapiens) (UniProt P05164)", "assay": "The effect on oxygen uptake in the presence of MPO-H2O2 at pH 7.4"}, "[13]": {"biological_target": "Myeloperoxidase (Homo sapiens) (UniProt P05164)", "assay": "The effect on NADH oxidation in the presence of MPO-H2O2 at pH 6.0"}, "[14]": {"biological_target": "Myeloperoxidase (Homo sapiens) (UniProt P05164)", "assay": "The effect on NADH oxidation in the presence of MPO-H2O2 at pH 6.8"}, "[15]": {"biological_target": "Myeloperoxidase (Homo sapiens) (UniProt P05164)", "assay": "The effect on NADH oxidation in the presence of MPO-H2O2 at pH 7.4"}, "[16]": {"biological_target": "Myeloperoxidase (Homo sapiens) (UniProt P05164)", "assay": "The effect on NADH oxidation in the presence of MPO-H2O2 at pH 7.8"}, "[17]": {"biological_target": "Myeloperoxidase (Homo sapiens) (UniProt P05164)", "assay": "The effect on NADH oxidation in the presence of MPO-H2O2 at pH 8.3"}, "[18]": {"biological_target": "Myeloperoxidase (Homo sapiens) (UniProt P05164)", "assay": "The effect on NADH oxidation in the presence of MPO-H2O2 without the compound"}, "[19]": {"biological_target": "Myeloperoxidase (Homo sapiens) (UniProt P05164)", "assay": "The effect on NADH oxidation in the presence of MPO-H2O2 without compound at pH 7.4"}, "[20]": {"biological_target": "Myeloperoxidase (Homo sapiens) (UniProt P05164)", "assay": "The effect on NADH oxidation in the presence of MPO-H2O2 without compound at pH 7.8"}, "[21]": {"biological_target": "Myeloperoxidase (Homo sapiens) (UniProt P05164)", "assay": "The effect on oxygen uptake in the presence of MPO-H2O2 without the compound at pH 6.8"}, "[22]": {"biological_target": "Myeloperoxidase (Homo sapiens) (UniProt P05164)", "assay": "The effect on oxygen uptake in the presence of MPO-H2O2 without the compound at pH 7.4"}, "[23]": {"biological_target": "Myeloperoxidase (Homo sapiens) (UniProt P05164)", "assay": "The effect on oxygen uptake in the presence of MPO-H2O2 without the compound at pH 7.8"}, "[24]": {"biological_target": "Myeloperoxidase (Homo sapiens) (UniProt P05164)", "assay": "The effect on oxygen uptake in the presence of MPO-H2O2 without the compound at pH 8.3"}, "[25]": {"biological_target": "Myeloperoxidase (Homo sapiens) (UniProt P05164)", "assay": "The effect on oxygen uptake in the presence of MPO-H2O2 without the compound at pH 6.0"}, "[26]": {"biological_target": "Myeloperoxidase (Homo sapiens) (UniProt P05164)", "assay": "The effect on NADH oxidation in the presence of MPO-H2O2 without the compound at pH 8.3"}, "[27]": {"biological_target": "Myeloperoxidase (Homo sapiens) (UniProt P05164)", "assay": "The effect on NADH oxidation in the presence of MPO-H2O2 without the compound at pH 6.0"}, "[28]": {"biological_target": "Myeloperoxidase (Homo sapiens) (UniProt P05164)", "assay": "he effect on oxygen consumed in the presence of MPO-H2O2."}, "L1210 [29]": {"system": "L1210", "assay": "The compound is tested for its antitumor activity against murine leukemia L1210 cells in vitro, expressed as ID50", "assay_type": "functional", "conditions": "Mus musculus, read-out: ID50 (the source's name)", "method_in_brief": "as §1"}, "L1210 [30]": {"system": "L1210", "assay": "The compound is tested for its cytotoxic activity against murine leukemia L1210 cells in mice after intraperitoneal treatment, expressed as LD0 (highest nonlethal dose).", "assay_type": "functional, Mus musculus"}},
  "data": [
    {"compound": "Cc1c2c[n+](C)ccc2c(C)c2c1c1cc(O)ccc1n2C", "values": [
      {"measurement": "IC50", "setting": "L1210 [1]", "value": 41, "unit": "nM"},
      {"measurement": "LD0", "setting": "L1210 [2]", "value": 15, "unit": "mg/kg"},
      {"measurement": "ILS", "setting": "Mus musculus [3]", "value": 78, "unit": "%"},
      {"measurement": "NADH oxidized", "setting": "[4]", "value": 16.15, "unit": "nM/min"},
      {"measurement": "Oxygen consumed", "setting": "[5]", "value": 7.7, "unit": "nM/min"}
    ]},
    {"compound": "Cc1c2cc[n+](C)cc2c(C)c2c1[nH]c1ccc(O)cc12", "note": "[ELLIPTINIUM]", "values": [
      {"measurement": "IC50", "setting": "L1210 [1]", "value": 50, "unit": "nM"},
      {"measurement": "LD0", "setting": "L1210 [2]", "value": 5, "unit": "mg/kg"},
      {"measurement": "ILS", "setting": "Mus musculus [6]", "value": 62, "unit": "%"},
      {"measurement": "NADH oxidized", "setting": "[4]", "value": 12.2, "unit": "nM/min"},
      {"measurement": "Oxygen consumed", "setting": "[5]", "value": 0, "unit": "nM/min"}
    ]},
    {"compound": "Cc1c2ccncc2c(C)c2c1[nH]c1ccc(O)cc12", "values": [
      {"measurement": "IC50", "setting": "L1210 [1]", "value": 15, "unit": "nM"},
      {"measurement": "LD0", "setting": "L1210 [2]", "value": 50, "unit": "mg/kg"},
      {"measurement": "ILS", "setting": "Mus musculus [6]", "value": 53, "unit": "%"},
      {"measurement": "Oxygen consumed", "setting": "[7]", "value": 0, "unit": "nM/min"},
      {"measurement": "NADH oxidized", "setting": "[4]", "value": 10.5, "unit": "nM/min"},
      {"measurement": "Oxygen uptake", "setting": "[8]", "value": 0, "unit": "nM/min"},
      {"measurement": "Oxygen uptake", "setting": "[9]", "value": 0, "unit": "nM/min"},
      {"measurement": "Oxygen uptake", "setting": "[10]", "value": 0, "unit": "nM/min"},
      {"measurement": "Oxygen uptake", "setting": "[11]", "value": 0, "unit": "nM/min"},
      {"measurement": "Oxygen uptake", "setting": "[12]", "value": 0, "unit": "nM/min"},
      {"measurement": "NADH oxidation", "setting": "[13]", "value": 5.5, "unit": "nM/min"},
      {"measurement": "NADH oxidation", "setting": "[14]", "value": 7.8, "unit": "nM/min"},
      {"measurement": "NADH oxidation", "setting": "[15]", "value": 10.2, "unit": "nM/min"},
      {"measurement": "NADH oxidation", "setting": "[16]", "value": 7.2, "unit": "nM/min"},
      {"measurement": "NADH oxidation", "setting": "[17]", "value": 6.5, "unit": "nM/min"},
      {"measurement": "NADH oxidation", "setting": "[18]", "value": 0.5, "unit": "nM/min"},
      {"measurement": "NADH oxidation", "setting": "[19]", "value": 0, "unit": "nM/min"},
      {"measurement": "NADH oxidation", "setting": "[20]", "value": 0, "unit": "nM/min"},
      {"measurement": "Oxygen uptake", "setting": "[21]", "value": 0.28, "unit": "nM/min"},
      {"measurement": "Oxygen uptake", "setting": "[22]", "value": 0, "unit": "nM/min"},
      {"measurement": "Oxygen uptake", "setting": "[23]", "value": 0, "unit": "nM/min"},
      {"measurement": "Oxygen uptake", "setting": "[24]", "value": 0, "unit": "nM/min"},
      {"measurement": "Oxygen uptake", "setting": "[25]", "value": 0.52, "unit": "nM/min"},
      {"measurement": "NADH oxidation", "setting": "[26]", "value": 0, "unit": "nM/min"},
      {"measurement": "NADH oxidized", "setting": "[27]", "value": 1.2, "unit": "nM/min"}
    ]},
    {"compound": "Cc1c2cc[n+](C)cc2c(C)c2c1[nH]c1ccccc12", "values": [
      {"measurement": "IC50", "setting": "L1210 [1]", "value": 1680, "unit": "nM"},
      {"measurement": "LD0", "setting": "L1210 [2]", "value": 12.5, "unit": "mg/kg"},
      {"measurement": "ILS", "setting": "Mus musculus [6]", "value": 18, "unit": "%"},
      {"measurement": "Oxygen consumed", "setting": "[28]", "value": 0, "unit": "nM/min"},
      {"measurement": "NADH oxidized", "setting": "[4]", "value": 0, "unit": "nM/min"}
    ]},
    {"compound": "COc1ccc2[nH]c3c(C)c4ccncc4c(C)c3c2c1", "values": [
      {"measurement": "IC50", "setting": "L1210 [29]", "value": 600, "unit": "nM"},
      {"measurement": "LD0", "setting": "L1210 [30]", "value": 70, "unit": "mg/kg"},
      {"measurement": "ILS", "setting": "Mus musculus [6]", "value": 70, "unit": "%"},
      {"measurement": "NADH oxidized", "setting": "[4]", "value": 0.22, "unit": "nM/min"},
      {"measurement": "Oxygen consumed", "setting": "[5]", "value": 0, "unit": "nM/min"}
    ]},
    {"compound": "Cc1c2ccncc2c(C)c2c1[nH]c1ccccc12", "note": "[ELLIPTECINE]", "values": [
      {"measurement": "IC50", "setting": "L1210 [1]", "value": 990, "unit": "nM"},
      {"measurement": "LD0", "setting": "L1210 [2]", "value": 50, "unit": "mg/kg"},
      {"measurement": "ILS", "setting": "Mus musculus [6]", "value": 68, "unit": "%"},
      {"measurement": "NADH oxidized", "setting": "[4]", "value": 0, "unit": "nM/min"},
      {"measurement": "Oxygen consumed", "setting": "[5]", "value": 0, "unit": "nM/min"}
    ]}
  ]
}
